Published values pooled from the literature.
Sample: plasma

CCOC(=O)C1=C(CN2CCC[C@@H]2C(=O)Nc2ccc(B(O)O)cc2)NC(c2nccs2)=N[C@H]1c1ccc(F)cc1Br
C0 (CD-1 mouse; intravenous; 2 mg/kg): 2160 ng/mL

COc1ccc(N(Cc2csc(-c3ccccc3)n2)C(=O)CCCCCC(=O)NO)cc1
Tmax (female Sprague-Dawley rat; oral; 30 mg/kg): 1 h

Cc1ncsc1-c1ccc([C@H](C)NC(=O)[C@@H]2C[C@@H](O)CN2C(=O)[C@@H](NC(=O)CCc2ccc(C#Cc3ccc(C(=O)NCCCn4cc(-c5ccc6c(c5)CCN6C(=O)Cc5cccc(OC(F)(F)F)c5)c5c(N)ncnc54)cc3)cn2)C(C)(C)C)cc1
clearance (male C57BL/6 mouse; intravenous; 1 mg/kg): 2.5 mL/min/kg

O=C1CCC(N2Cc3cc(CO)c(F)cc3C2=O)C(=O)N1 (centres unmarked)
C0 (male CD-1 mouse; intravenous; 1 mg/kg): 2190 ng/mL

CN(C)C(=O)c1cc2cnc(Nc3ccc(-c4ccc5c(=O)cc(N6CCOCC6)oc5c4)cc3)nc2n1C1CCCC1.Cl
CL/F (BALB/c mouse; oral; 20 mg/kg): 43.3 mL/min/kg

Cc1ccc(OCC(=O)N[C@@H](Cc2c[nH]c3ccccc23)C(=O)OC(C)C)cc1
clearance (male Sprague-Dawley mouse; oral; 20 mg/kg): 32.3 mL/min/kg

NCc1cc2c(cc1F)C(=O)N(C1CCC(=O)NC1=O)C2 (centres unmarked)
C0 (male CD-1 mouse; intravenous; 1 mg/kg): 2000 ng/mL

Cc1ncsc1-c1ccc([C@H](CC(=O)N2CCN(c3ccc(C#Cc4ccc(C(=O)N5CCC(n6cc(-c7ccc8c(c7)CCN8C(=O)Cc7cccc(OC(F)(F)F)c7)c7c(N)ncnc76)CC5)cc4)cn3)CC2)NC(=O)[C@@H]2C[C@@H](O)CN2C(=O)[C@@H](NC(=O)C2(F)CC2)C(C)(C)C)cc1
clearance (male C57BL/6 mouse; intravenous; 1 mg/kg): 2.3 mL/min/kg

C[C@H]1Oc2cc(cnc2N)-c2c(nn(C)c2C#N)CN(C)C(=O)c2ccc(F)cc21
Tmax (male Sprague-Dawley rat; oral; 10 mg/kg; single dose): 1.36 h

COc1cc(-c2cc(C(C)=O)n3ccccc23)c(OC)cc1Cn1ccnc1
Tmax (male Sprague-Dawley rat; intravenous; 5 mg/kg): 0.016 h

OCc1ccc(-c2nn(Cc3ccccc3)c3ccccc23)o1
C0 (male CD-1 mouse; intravenous; 5 mg/kg): 5100 ng/mL

C=CCn1c(=O)c2cnc(Nc3ccc(N4CCN(C)CC4)cc3)nc2n1-c1ccc2c(n1)[C@@](O)(CC)CC2
Cmax (dog; oral; 10 mg/kg): 2100 nM

OCc1nc2ccc(NCc3ccc(C(F)(F)F)cc3)cc2[nH]1
CL/F (male BALB/c mouse; intravenous; 1 mg/kg): 61.7 mL/min/kg

NCc1ccc(-c2nn(Cc3ccccc3)c3ccccc23)o1
C0 (male CD-1 mouse; intravenous; 5 mg/kg): 1520 ng/mL
